Most compounds without a hit are left out; they make up all but 2% or so of the library.
TROY signal inh: inhibitors of TROY-dependent NF-kB signaling; Q293 LMP1-TROYcd NF-kB luciferase reporter, 4 h; inhibition, % at 10 µM; actives 0.98% (n = 360,000);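 active means compounds whose plate-normalised and pattern-corrected inhibition of the luciferase reporter signal at the single screening dose is 50% or more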
NR2E3 ag-1: agonists of human nuclear receptor NR2E3. inhibition of corepressor binding, % at 4.78 µM. Q9Y5X4. GST-NR2E3/biotin-RetCOR TR-FRET, 1536-well. actives 0.12% (n = 320,000);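 active means percent inhibition above the cutoff of mean plus 3 SD of all tested compounds, set per screening campaign, cut at about 20% in these data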;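 further: 0% = DMSO wells and 100% = biotin wells as full block of FRET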
Target sequence (Q9Y5X4 whole entry, looked up): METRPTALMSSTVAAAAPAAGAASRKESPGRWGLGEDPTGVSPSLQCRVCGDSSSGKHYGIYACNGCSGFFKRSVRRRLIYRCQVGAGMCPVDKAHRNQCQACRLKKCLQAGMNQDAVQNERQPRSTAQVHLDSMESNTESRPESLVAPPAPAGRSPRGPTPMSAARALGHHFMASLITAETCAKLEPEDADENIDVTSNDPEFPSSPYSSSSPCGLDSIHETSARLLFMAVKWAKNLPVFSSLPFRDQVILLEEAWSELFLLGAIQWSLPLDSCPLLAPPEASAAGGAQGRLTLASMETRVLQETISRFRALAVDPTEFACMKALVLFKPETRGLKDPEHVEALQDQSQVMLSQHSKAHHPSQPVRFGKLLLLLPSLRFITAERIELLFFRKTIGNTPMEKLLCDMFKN
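Material: NR2E3–RetCOR corepressor complex / Incubation: Compound–protein incubation for 5 h at 4 °C / Dosing: compound at 4.8 µM, single dose / Detection: time-resolved FRET / Benchmarks: high control biotin, low control 0.6% DMSO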
NR2E3 ag-2: human photoreceptor-specific nuclear receptor agonism. Q9Y5X4. CHO-S Gal4-NCOR/VP16-NR2E3 two-hybrid, luciferase. inhibition of corepressor binding, % at 3.98 µM. AID 602229. actives 0.35% (n = 360,000);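 active means inhibition above the mean of all tested compounds plus 3 SD, cut at about 70% in these data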;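 further: 0% = DMSO with NR2E3 transfected cells and 100% = cells lacking NR2E3 construct; higher means lower luciferase signal from less NR2E3 corepressor binding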
EBV LMP1 NFkB: Epstein-Barr LMP1 NF-kappaB reporter inhibition; LMP1-induced NF-kappaB luciferase reporter cells, luminescence; inhibition, % at 12.5 µM; actives 0.69% (n = 350,000); in the data active means inhibition above about 41%; inconclusive means no clear call, values can overlap the other calls;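 further: 0% = neutral control wells and 100% = reference inhibitor control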
HIF activator: HIF pathway transcriptional activation; U2OS HRE-luciferase reporter, luminescence; normalized: DMSO 0%, desferrioxamine 100%; activation, % at 7.5 µM (by protocol); actives 0.32% (n = 300,000);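 active means mean activation of at least 10% of the iron chelator positive control signal, with at least half of replicates also reaching 10%; inconclusive means mean and replicate majority disagree about reaching 10%; inactive means mean and most replicates under 10%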
* marks the source's active call; other numbers are inactive results; ? = inconclusive; . = no result shown.

SMILES	TROY signal inh	NR2E3 ag-1	NR2E3 ag-2	EBV LMP1 NFkB	HIF activator
O=C1/C(=C/c2ccncc2)SC(=S)N1Cc1ccccc1	27	0	-12	43*	0
O=c1c2c(nc3cc(-c4ccc(F)cc4)[nH]n13)CCCC2	56*	0	-194	5	0
CCN1CCN(CCNC(=O)c2ccc3c(c2)N(Cc2ccc(F)cc2)C(=O)/C(=C/c2ccccc2)S3)CC1	1	2	2	-61	0
C/C(=N\Nc1nc2ccccc2[nH]1)c1ccccn1	25	1	-105	93*	179*
Oc1c(Br)cc(Br)cc1C=Nc1ccc2c(c1)OCCO2	67*	-1	23	5	-1
O=C(CC1CCCC1)Nc1ccc(Cl)c(S(=O)(=O)N2CCOCC2)c1	19	.	-9	6	.
Cc1ccc2[nH]c(C(=O)N3CCN(C(c4ccccc4)c4ccccc4)CC3)cc2c1	-4	-4	11	-14	-4
CCOc1ccccc1CN1CCNC(=O)C1CC(=O)NCc1nc(C)cs1 (configuration not stated)	16	.	-8	2	0
Cc1ccc(C)c(NC(=S)c2ccc3ccccc3n2)c1	-61	-2	-89	-47	3
CCOc1ccc(NC(=O)c2ccc(N3CC4CC(C3)c3cccc(=O)n3C4)c(NC(=O)c3cccnc3)c2)cc1 (configuration not stated)	-16	2	5	61*	1
CCOC(=O)C1CCCN(C(=O)c2cncc(Br)c2)CC1 (configuration not stated)	19	.	19	.	.
CCCCN1C(=O)c2ccc(C(=O)Nc3ccc(C)c(S(=O)(=O)N(C)C)c3)cc2C1=O	55*	-2	12	11	0
Cc1cc(C(=O)CSc2ccc(Cl)cc2)cc(C)c1OC(=S)N(C)C	80*	-1	-45	-24	3
CC1CCN(C(=O)c2ccc(-n3cnnn3)cc2)CC1	2	0	-5	-2	0
CN(C)S(=O)(=O)c1ccc(-c2csc(N/N=C/c3ccco3)n2)cc1	71*	-2	-2	25	0
CCOc1ccc(NC(=S)Nc2ccc(Br)cc2Cl)cc1	58*	-4	-18	4	0
O=C(Nc1ccc(S(=O)(=O)N2CCCCC2)cc1)c1ccc(CN2CCOCC2)cc1	53*	2	-1	5	0
Cc1cc(C(=O)CC#N)c(C)n1-c1ccc(OC(F)F)cc1	12	0	10	4	0
O=C(CSc1nc(=O)n2ccccc2n1)N1CCCCCC1	0	1	-19	4	0
Cc1cc(/C=C(\C#N)C(=O)Nc2ccccc2)c(C)n1-c1ccc(C(=O)O)cc1	8	0	-16	-2	0
CC(C)Nc1ncnc2c1cnn2-c1ccc(Cl)cc1	64*	6	-57	-5	0
COc1ccc([C@H]2C[C@@H](O)[C@H](n3cc(COC(=O)c4ccccc4)nn3)CN2C(=O)c2cccs2)cc1	5	.	8	-2	.
CN1CCN(Cc2nc3ccccc3c(=O)n2Cc2nc(-c3ccccc3F)cs2)CC1	16	1	-63	4	20*
Cc1ccc(N(C)S(=O)(=O)c2ccc(-c3cc(C)no3)s2)cc1	3	0	-7	-2	9.7*
COc1ccc(-n2nc(C(=O)c3cccs3)cc(-c3nc4ccccc4[nH]3)c2=N)cc1	-18	-2	13	59*	1
SMILES	TROY signal inh	NR2E3 ag-1	NR2E3 ag-2	EBV LMP1 NFkB	HIF activator
CC(C)(C)n1ncc2c(=O)n(CC(=O)OCc3ccccc3)cnc21	87*	1	-5	23	-1
CC1CCCC(NC(=O)c2cccc(S(=O)(=O)N3CCCCC3)c2)C1C (configuration not stated)	-1	-2	-7	-7	0
Cc1ccc(S(=O)(=O)Nc2cc(C)c(O)c(Sc3n[nH]c(C)n3)c2)cc1	14	6	-25	-6	-2
CCOC(=O)c1c(C)[nH]c(C)c1S(=O)(=O)N1c2ccccc2CC1C (configuration not stated)	-20	1	-11	5	32*
CCOc1ccccc1OCCCC(=O)Nc1ccc(S(=O)(=O)Nc2cc(C)nc(C)n2)cc1	-13	.	-21	-3	.
CCCCn1c(NC(=O)c2ccccc2)c(C#N)c2nc3ccccc3nc21	68*	.	-9	11	.
C/C(=N/OC(=O)c1ccc(C)cc1)c1cccs1	62*	-3	1	2	1
OC[C@@H](O)[C@@H](O)[C@H](O)[C@H](O)CO	-2	-3	-7	47*	0
Cc1cc(C)cc(C(=O)NC(=S)Nc2ccc(-c3cc4ccccc4oc3=O)cc2)c1	57*	0	-14	16	0
CCn1cc(C(=O)NCC(OC)OC)c(=O)c2cc(S(=O)(=O)N(C)C3CCCCC3)ccc21	0	3	-7	4	0
O=C(O)CCCN1C(=O)/C(=C\c2ccccc2OCc2ccccc2)SC1=S	56*	4	1	4	0
N#CC(C#N)=C(Nc1ccc(F)cc1)SCc1cccc(Br)c1	34	2	94*	?	0
CCOC(=O)c1c(C)[nH]c(C(=O)N/N=C\c2ccccc2O)c1C	-34	-1	3	52*	57*
COc1ccc2nc(NC(=O)C3CCN(S(=O)(=O)c4cccs4)CC3)sc2c1	54*	0	-3	13	-1
Cc1cc(N2C(=O)C(O)=C(C(=O)c3cccs3)C2c2ccccc2)no1 (configuration not stated)	-21	6	21	-3	1
CCOC(=O)c1cc2c(ccn2C)n1CC(=O)N1CCN(c2ccccc2)CC1	-9	0	18	-2	288*
CCOc1ccccc1N1CCN(C(=O)NCc2ccc(C)cc2)CC1	11	3	-11	-4	0
COc1cccc(N2CC(NS(=O)(=O)c3ccc4ccccc4c3)CC2=O)c1 (configuration not stated)	-7	-1	-20	-3	0
C[C@H]1CN([C@@H](C)CO)C(=O)c2cc(C#CC3CCCC3)cnc2O[C@H]1CN(C)C(=O)Cc1ccccn1	9	.	0	0	.
CN(C(=O)CC(NC(=O)c1ccccc1Cl)c1ccccc1)c1ccccc1 (configuration not stated)	7	1	-21	1	0
CCN(CC)c1ccc(/C=N/Nc2nc(C)cc(=O)[nH]2)c(O)c1	2	-6	-33	61*	57*
CCCCCCCCCc1nc2sc3c(c2c(=O)n1NC(=O)c1ccc([N+](=O)[O-])cc1)CC(C)(C)OC3	42	0	5	3	0
Cn1nc(C(C)(C)C)cc1C(=O)N1CCCCC1c1cc(C(=O)Nc2ccccc2)no1 (configuration not stated)	-7	.	-8	.	.
Cc1nc2nc(-c3ccc(F)cc3)cn2nc1C	-36	-2	-122	13	-1
c1ccc(CSc2ccc(-c3ccccn3)nn2)cc1	-19	0	-157	3	10*
CC1(C)C2CC=C(/C=N/NC(=S)Nc3cccnc3)C1C2 (configuration not stated)	7	6	-11	1	1

Screening results as filed in PubChem BioAssay.
